Holding throughout (assay type): functional, cell-based
One experiment concerns A549. In words: Cytotoxicity against human A549 cells expressing wild type p53 assessed as reduction in cell viability preincubated for 48 hrs and measured after 4 hrs by MTT assay.
Another experiment deals with T-24. In words: Cytotoxicity against human T-24 cells […] assessed as reduction in cell viability preincubated for 48 hrs and measured after 4 hrs by MTT assay.
A further experiment concerns PC-3. As to the kind of experiment: Cytotoxicity against human PC-3 cells assessed as reduction in cell viability preincubated for 48 hrs and measured after 4 hrs by MTT assay.
In the next experiment the test system is L02. In words: Cytotoxicity against human HL-7702 cells expressing wild type p53 assessed as reduction in cell viability preincubated for 48 hrs and measured after 4 hrs by MTT assay.
Another experiment deals with DU-145. In words: Cytotoxicity against human DU145 cells expressing mutant type p53 assessed as reduction in cell viability preincubated for 48 hrs and measured after 4 hrs by MTT assay. Summed up:
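MTT assay. Cells grown in DMEM (T24, MGC-803, A549, HL-7702), RPMI-1640 (DU145) or DMEM-F12 (PC-3), each with 10% FBS. Exposed to 1.25–20 µM in medium with 1% DMSO for 48 h, then MTT for 4 h. Formazan dissolved in DMSO and read at 570 nm. Five wells per concentration; means ± SD of independent repeats.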

The subject of a further experiment is MGC-803. In words: Cytotoxicity against human MGC-803 cells expressing mutant type p53 assessed as reduction in cell viability preincubated for 48 hrs and measured after 4 hrs by MTT assay.

For `C(=C\c1nc(NCCN2CCCCC2)c2ccccc2n1)/c1ccc2c(c1)OCO2`, the 50% inhibitory concentration (IC50) with A549 came to 39.6 µM; with T-24, 6.38 µM; with PC-3, 12.2 µM; in the experiment with L02, 9.91 µM; with DU-145 it was 8.53 µM; with MGC-803 it was 10.7 µM.

Consider `COc1ccc(/C=C/c2nc(NCCN3CCOCC3)c3cc(Cl)ccc3n2)cc1OC`, for which the concentration for half-maximal inhibition (IC50) in the experiment on A549 is over 100 µM; with T-24, 91.8 µM; in the experiment with PC-3, over 100 µM; with L02 it was over 100 µM; in the experiment with DU-145, over 100 µM; in the experiment with MGC-803, over 100 µM.

As to `CC(C)N(CCNc1nc(/C=C/c2ccc3c(c2)OCO3)nc2ccccc12)C(C)C`, the half-inhibitory concentration (IC50) was over 100 µM with A549; 17.5 µM in the experiment on T-24; over 100 µM in the experiment with PC-3; 21.2 µM with L02; over 100 µM in the experiment on DU-145; 11.3 µM with MGC-803.

On to `C(=C\c1nc(NCCN2CCOCC2)c2ccccc2n1)/c1ccc2c(c1)OCO2`, for which the 50% inhibitory concentration (IC50) in the experiment with A549, with T-24, in the experiment with PC-3, in the experiment on L02, with DU-145 and with MGC-803 was over 100 µM each time.

On to `COc1ccc(/C=C/c2nc(NCCN(C)C)c3ccccc3n2)cc1OC`, for which the IC50 with A549, in the experiment on T-24, in the experiment with PC-3, in the experiment with L02, in the experiment with DU-145 and with MGC-803 was over 100 µM throughout.

On to `CN(C)CCNc1nc(/C=C/c2ccc3c(c2)OCO3)nc2ccc(Cl)cc12`, for which the 50% inhibitory concentration (IC50) in the experiment with A549 is over 100 µM; with T-24, 9.61 µM; in the experiment with PC-3 it was over 100 µM; with L02 it was over 100 µM; in the experiment with DU-145, over 100 µM; with MGC-803, 9.46 µM.

As for `CN(C)CCNc1nc(/C=C/c2ccc3c(c2)OCO3)nc2ccccc12`, the IC50 is over 100 µM with A549; 66.4 µM with T-24; over 100 µM in the experiment on PC-3; 57.8 µM in the experiment with L02; over 100 µM in the experiment on DU-145; over 100 µM with MGC-803.

In the case of `COc1ccc(/C=C/c2nc(NCCN(C)C)c3cc(Cl)ccc3n2)cc1OC`, the half-inhibitory concentration (IC50) worked out at 21.3 µM with A549; 12.1 µM with T-24; 23.6 µM with PC-3; 80.5 µM in the experiment on L02; 17.9 µM in the experiment on DU-145; 11.8 µM in the experiment with MGC-803.

For `CC(C)N(CCNc1nc(/C=C/c2ccc3c(c2)OCO3)nc2ccc(Cl)cc12)C(C)C`, the IC50 in the experiment with A549 was over 100 µM; in the experiment with T-24, 7.46 µM; in the experiment with PC-3 it was 10.6 µM; with L02 it was over 100 µM; in the experiment on DU-145, 8.78 µM; with MGC-803, 8.57 µM.

For the compound `Clc1ccc2nc(/C=C/c3ccc4c(c3)OCO4)nc(NCCN3CCOCC3)c2c1`, the IC50 with A549 was over 100 µM; in the experiment with T-24, 38.3 µM; in the experiment with PC-3 it was over 100 µM; with L02 it was over 100 µM; with DU-145, over 100 µM; in the experiment on MGC-803, over 100 µM.

Consider `COc1ccc(/C=C/c2nc(NCCCN(C)C)c3ccccc3n2)cc1OC`, for which the IC50 is over 100 µM in the experiment with A549; 88.4 µM with T-24; over 100 µM in the experiment on PC-3; over 100 µM with L02; over 100 µM in the experiment on DU-145; over 100 µM with MGC-803.

`CCN(CC)CCNc1nc(/C=C/c2ccc(OC)c(OC)c2)nc2ccc(Cl)cc12`: the half-maximal inhibitory concentration (IC50) in the experiment with A549 is over 100 µM; with T-24 it was 12.2 µM; in the experiment on PC-3, over 100 µM; in the experiment with L02, 91.2 µM; in the experiment with DU-145, over 100 µM; in the experiment on MGC-803, 16.8 µM.

In the case of `O=[N+]([O-])c1ccc(/C=C/c2nc(NCCN3CCOCC3)c3ccccc3n2)cc1`, the IC50 with A549, with T-24, with PC-3, in the experiment on L02, in the experiment with DU-145 and in the experiment with MGC-803 was over 100 µM throughout.

With `NCCCCNc1nc(/C=C/c2ccc3c(c2)OCO3)nc2ccc(Cl)cc12`, the IC50 was 9.82 µM in the experiment with A549; 5.65 µM in the experiment with T-24; over 100 µM in the experiment on PC-3; over 100 µM in the experiment with L02; 50.3 µM in the experiment on DU-145; 10.3 µM with MGC-803.

Take `COc1ccc(/C=C/c2nc(NCCCN(C)C)c3cc(Cl)ccc3n2)cc1OC`: the IC50 in the experiment on A549, with T-24, in the experiment on PC-3, with L02, with DU-145 and in the experiment with MGC-803 was over 100 µM in each case.

Consider `CCN(CC)CCCNc1nc(/C=C/c2ccc(OC)c(OC)c2)nc2ccccc12`, for which the 50% inhibitory concentration (IC50) in the experiment with A549, in the experiment with T-24, with PC-3, in the experiment with L02, in the experiment on DU-145 and with MGC-803 was over 100 µM throughout.

Consider `CCN(CC)CCCNc1nc(/C=C/c2ccc3c(c2)OCO3)nc2ccc(Cl)cc12`, for which the half-inhibitory concentration (IC50) was over 100 µM with A549; 9.74 µM in the experiment on T-24; over 100 µM in the experiment with PC-3; over 100 µM with L02; over 100 µM in the experiment on DU-145; 12.9 µM in the experiment with MGC-803.

Regarding `CCN(CC)CCNc1nc(/C=C/c2ccc3c(c2)OCO3)nc2ccc(Cl)cc12`, the half-inhibitory concentration (IC50) in the experiment with A549 was over 100 µM; in the experiment on T-24, 8.17 µM; in the experiment on PC-3 it was 14.2 µM; in the experiment on L02 it was 15.9 µM; in the experiment with DU-145, 7.56 µM; in the experiment on MGC-803, 11.1 µM.

Take `CN(C)CCNc1nc(/C=C/c2ccc([N+](=O)[O-])cc2)nc2ccc(Cl)cc12`: the half-inhibitory concentration (IC50) in the experiment on A549 was over 100 µM; with T-24, 6.97 µM; with PC-3, 8.02 µM; in the experiment with L02, 71.3 µM; in the experiment on DU-145 it was 6.76 µM; in the experiment on MGC-803, 4.68 µM.

In the case of `COc1ccc(/C=C/c2nc(NCCN3CCOCC3)c3ccccc3n2)cc1OC`, the IC50 in the experiment with A549, in the experiment on T-24, in the experiment with PC-3, with L02, in the experiment with DU-145 and in the experiment on MGC-803 was over 100 µM each time.

For the compound `CCN(CC)CCNc1nc(/C=C/c2ccc([N+](=O)[O-])cc2)nc2ccccc12`, the concentration for half-maximal inhibition (IC50) in the experiment with A549 is over 100 µM; with T-24 it was over 100 µM; in the experiment on PC-3, over 100 µM; with L02 it was 44.5 µM; with DU-145, over 100 µM; in the experiment with MGC-803, over 100 µM.

Regarding `CCN(CC)CCNc1nc(/C=C/c2ccc([N+](=O)[O-])cc2)nc2ccc(Cl)cc12`, the IC50 was over 100 µM with A549; 11 µM in the experiment on T-24; over 100 µM in the experiment with PC-3; over 100 µM with L02; 12.4 µM with DU-145; 7.12 µM in the experiment on MGC-803.

As for `COc1ccc(/C=C/c2nc(NCCN3CCCCC3)c3cc(Cl)ccc3n2)cc1OC`, the concentration for half-maximal inhibition (IC50) with A549 is over 100 µM; with T-24, 7.64 µM; in the experiment with PC-3, 21.2 µM; with L02 it was 13.9 µM; in the experiment with DU-145 it was 17.2 µM; in the experiment with MGC-803, 13.5 µM.

`Clc1ccc2nc(/C=C/c3ccc4c(c3)OCO4)nc(NCCN3CCCCC3)c2c1`: the IC50 was over 100 µM in the experiment on A549; 9.22 µM in the experiment with T-24; over 100 µM in the experiment on PC-3; over 100 µM with L02; over 100 µM in the experiment on DU-145; 14.7 µM with MGC-803.

Turning to `COc1ccc(/C=C/c2nc(NCCCCN)c3cc(Cl)ccc3n2)cc1OC`, the IC50 in the experiment with A549 was 50.5 µM; with T-24, 7.82 µM; in the experiment on PC-3 it was over 100 µM; in the experiment on L02, over 100 µM; in the experiment on DU-145 it was 20 µM; in the experiment on MGC-803, 14.1 µM.

Regarding `COc1ccc(/C=C/c2nc(NCCN3CCCCC3)c3ccccc3n2)cc1OC`, the IC50 was 82.7 µM with A549; 10.5 µM in the experiment on T-24; 78.5 µM in the experiment on PC-3; 19.8 µM in the experiment with L02; 71.6 µM with DU-145; 33.2 µM in the experiment with MGC-803.

On to `COc1ccc(/C=C/c2nc(NCCCCN)c3ccccc3n2)cc1OC`, for which the concentration for half-maximal inhibition (IC50) in the experiment on A549 was over 100 µM; in the experiment with T-24, 30.9 µM; with PC-3, over 100 µM; with L02 it was over 100 µM; in the experiment on DU-145, over 100 µM; in the experiment with MGC-803, 70.5 µM.

With `NCCCCNc1nc(/C=C/c2ccc3c(c2)OCO3)nc2ccccc12`, the 50% inhibitory concentration (IC50) in the experiment with A549 is over 100 µM; with T-24 it was 41.2 µM; in the experiment with PC-3 it was over 100 µM; in the experiment on L02 it was over 100 µM; in the experiment with DU-145, over 100 µM; in the experiment with MGC-803 it was 24.6 µM.

For the compound `CCN(CC)CCCNc1nc(/C=C/c2ccc([N+](=O)[O-])cc2)nc2ccccc12`, the half-maximal inhibitory concentration (IC50) is over 100 µM in the experiment on A549; 5.42 µM with T-24; 15.4 µM with PC-3; 5.3 µM in the experiment with L02; 12.3 µM in the experiment on DU-145; 8.25 µM in the experiment on MGC-803.

Turning to `CN(C)CCCNc1nc(/C=C/c2ccc([N+](=O)[O-])cc2)nc2ccc(Cl)cc12`, the IC50 with A549 was 15.8 µM; in the experiment with T-24 it was 7.42 µM; with PC-3, 5.32 µM; in the experiment on L02 it was over 100 µM; in the experiment on DU-145 it was 8.49 µM; with MGC-803, 6.67 µM.

Turning to `O=[N+]([O-])c1ccc(/C=C/c2nc(NCCN3CCCCC3)c3ccccc3n2)cc1`, the IC50 is 28.2 µM in the experiment on A549; 36.2 µM with T-24; 25.6 µM in the experiment with PC-3; over 100 µM with L02; over 100 µM in the experiment with DU-145; 27.6 µM in the experiment on MGC-803.

The values are drawn from ChEMBL document CHEMBL4680124, “2-Styryl-4-aminoquinazoline derivatives as potent DNA-cleavage, p53-activation and in vivo effective anticancer agents” (Eur J Med Chem, 2020).
